Results on 15 compounds are retold here after ChEMBL document CHEMBL1833971, “Towards rational design of cannabinoid receptor 1 (CB1) antagonists for peripheral selectivity” (Bioorg Med Chem Lett, 2011).

A word on the Ki: it is a measure of affinity in units of concentration, obtained from inhibition or displacement. Higher therefore signals lower affinity.

Data set [1] concerns the target Cannabinoid receptor 2 (Homo sapiens, UniProt P34972). The experiment in a line: Displacement of [3H]-CP55940 from human CB2 receptor expressed in CHO-K1 cells after 1 hr by liquid scintillation spectrometry. Type of data set: cell-based. In outline: (§1)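 Membranes from CHO-K1 cells over-expressing CB1 or CB2 used for [3H]CP55940 displacement, giving Ki at each receptor. Selectivity taken as the comparison of the CB2 and CB1 Ki values.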
On the technique in general: Displacement assays read how much labelled ligand stays bound in the presence of the test substance.

Data set [2] has as its target T1, Cannabinoid receptor 1 (Homo sapiens, UniProt P21554). The experiment in a line: Displacement of [3H]-SR141716A from human CB1 receptor expressed in CHO-K1 cells after 1 hr by liquid scintillation counting. The data set is classed as cell-based.
The species named for data set [3] is Homo sapiens. The experiment in a line: Selectivity ratio of Ki for human CB2 receptor to Ki for human CB1 receptor. In outline: as §1
Data set [4] addresses T1, Cannabinoid receptor 1. The experiment in a line: Displacement of [3H]-CP55940 from human CB1 receptor expressed in CHO-K1 cells after 1 hr by liquid scintillation spectrometry. Type of data set: cell-based.
Data set [5] has as its system MDCK. The data set can be described thus: Permeability from apical to basolateral side of MDR1 transfected MDCK cells at 3.16 uM after 1 hr by LC/MS analysis. As to conditions: dog. The data set is classed as ADME, cell-based, Canis lupus familiaris. In outline:
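MDCK-mdr1 cells grown on filters for 4 days to confluence. Compound added apically at 3.16 μM, incubated 1 hr at 37°C. Apical-to-basal transport quantified by mass spectrometry in MRM mode, tuned per compound by infusion.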

The target of data set [6] is T1, Cannabinoid receptor 1. The data set can be described thus: Antagonist activity at human CB1 receptor transfected in CHO-K1 cells co-expressing G-alpha-q16 protein assessed as inhibition of G-alpha-q16 protein-mediated intracellular calcium mobilization. The data set is classed as functional, cell-based. For orientation: A change in cytosolic calcium serves as a functional read-out for many receptors and channels.

Molecules are shown by their SMILES.

Cannabinoid receptor 2, sequence (P34972 whole entry): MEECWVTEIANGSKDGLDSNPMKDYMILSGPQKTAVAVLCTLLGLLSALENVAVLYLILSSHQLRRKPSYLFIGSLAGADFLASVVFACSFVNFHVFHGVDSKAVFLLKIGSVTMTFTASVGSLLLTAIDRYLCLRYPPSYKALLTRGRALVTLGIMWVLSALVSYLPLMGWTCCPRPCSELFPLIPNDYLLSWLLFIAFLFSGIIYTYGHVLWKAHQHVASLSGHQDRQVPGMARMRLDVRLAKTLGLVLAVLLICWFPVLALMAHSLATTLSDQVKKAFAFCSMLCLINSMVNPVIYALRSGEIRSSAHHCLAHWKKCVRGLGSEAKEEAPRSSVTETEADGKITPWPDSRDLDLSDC
T1 sequence (P21554 whole entry): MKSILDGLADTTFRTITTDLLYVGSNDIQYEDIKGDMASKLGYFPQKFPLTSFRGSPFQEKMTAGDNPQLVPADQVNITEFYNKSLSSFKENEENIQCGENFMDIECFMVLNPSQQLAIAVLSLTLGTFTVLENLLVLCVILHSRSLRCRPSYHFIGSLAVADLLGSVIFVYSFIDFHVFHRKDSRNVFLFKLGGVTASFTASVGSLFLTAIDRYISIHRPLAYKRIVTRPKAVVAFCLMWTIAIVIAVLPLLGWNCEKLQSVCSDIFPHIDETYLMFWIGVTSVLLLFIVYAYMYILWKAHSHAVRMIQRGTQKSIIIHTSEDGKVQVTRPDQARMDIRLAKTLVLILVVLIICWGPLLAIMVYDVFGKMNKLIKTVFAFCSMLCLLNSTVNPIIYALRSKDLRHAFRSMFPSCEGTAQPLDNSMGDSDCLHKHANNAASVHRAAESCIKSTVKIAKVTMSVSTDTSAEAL

Consider `Cc1c(C(=O)Nc2ccncc2)nn(-c2ccc(Cl)cc2Cl)c1-c1ccc(Cl)cc1`, for which the Ki in data set [1] stood at 1740 nM; in data set [2] it was 13 nM; in data set [4], 56 nM. The Ratio Ki in data set [3] was 31.

In the case of `Cc1c(C(=O)NC[C@H]2CC[C@@H](CNS(C)(=O)=O)CC2)nn(-c2ccc(Cl)cc2Cl)c1-c1ccc(Cl)cc1`, the Ki came out at 960 nM in data set [1], 8 nM in data set [2] and 36 nM in data set [4]. In addition, in data set [5], the permeability was < 1%.

Turning to `Cc1c(C(=O)Nc2ccc(C)[n+](C)c2)nn(-c2ccc(Cl)cc2Cl)c1-c1ccc(Cl)cc1`, the Ki in data set [1] was determined as 2270 nM; in data set [2] it was 786 nM; in data set [4] it was 1700 nM. Moreover, the Ratio Ki in data set [3] worked out at 1.3.

On to `Cc1ccc(NC(=O)c2nn(-c3ccc(Cl)cc3Cl)c(-c3ccc(Cl)cc3)c2C)cn1`, for which the Ki in data set [1] is 4010 nM; in data set [2], 26 nM; in data set [4], 102 nM. Besides, the Ratio Ki in data set [3] stood at 39.

Compound `Cc1c(C(=O)NC[C@H]2CC[C@@H](CNS(N)(=O)=O)CC2)nn(-c2ccc(Cl)cc2Cl)c1-c1ccc(Cl)cc1` gave a Ki in data set [1] of 1790 nM. Further, the permeability in data set [5] is < 1%.

`Cc1c(C(=O)NCCCCCCCNS(N)(=O)=O)nn(-c2ccc(Cl)cc2Cl)c1-c1ccc(Cl)cc1`: the Ki is 1010 nM in data set [1], 20 nM in data set [2] and 49 nM in data set [4]. The Ke in data set [6] worked out at 0.304 µM. The Ratio Ki in data set [3] was found to be 21.

`Cc1c(C(=O)NCCCCCCCNS(C)(=O)=O)nn(-c2ccc(Cl)cc2Cl)c1-c1ccc(Cl)cc1` came in with a Ki in data set [1] of 780 nM.

Take `Cc1c(C(=O)NCc2ccc(CNS(C)(=O)=O)cc2)nn(-c2ccc(Cl)cc2Cl)c1-c1ccc(Cl)cc1`: the Ke in data set [6] came out at 2.93 µM.

As to `Cc1c(C(=O)NCc2cccc(CNS(N)(=O)=O)c2)nn(-c2ccc(Cl)cc2Cl)c1-c1ccc(Cl)cc1`, the Ke in data set [6] worked out at 4.2 µM.

On to `Cc1c(C(=O)Nc2cc[n+]([O-])cc2)nn(-c2ccc(Cl)cc2Cl)c1-c1ccc(Cl)cc1`, for which the values for the Ki in data set [1], in data set [2] and in data set [4] were 4520 nM, 61 nM and 294 nM, respectively. The Ke in data set [6] was 1.39 µM. Further, the Ratio Ki in data set [3] was determined as 15.

Consider `Cc1c(C(=O)NCC2CCC(CNS(C)(=O)=O)CC2)nn(-c2ccc(Cl)cc2Cl)c1-c1ccc(Cl)cc1` (mixture of isomers), for which the results for the inhibitory constant (Ki) in data set [1], in data set [2] and in data set [4] were 900 nM, 11 nM and 55 nM, respectively.

As to `Cc1c(C(=O)NCc2ccc(CNS(N)(=O)=O)cc2)nn(-c2ccc(Cl)cc2Cl)c1-c1ccc(Cl)cc1`, the Ke in data set [6] came to 0.376 µM.

Regarding `Cc1c(C(=O)NCc2cccc(CNS(C)(=O)=O)c2)nn(-c2ccc(Cl)cc2Cl)c1-c1ccc(Cl)cc1`, in data set [6], the Ke came out at 2.83 µM.

As for `Cc1c(C(=O)NCC2CCC(CNS(N)(=O)=O)CC2)nn(-c2ccc(Cl)cc2Cl)c1-c1ccc(Cl)cc1` (mixture of isomers), in data set [1], the inhibitory constant (Ki) was determined as 2310 nM.

`Cc1c(C(=O)NCCCN(C)CCCNS(C)(=O)=O)nn(-c2ccc(Cl)cc2Cl)c1-c1ccc(Cl)cc1`: the Ke in data set [6] worked out at 5.34 µM.
